For series [1], the target named is Human immunodeficiency virus type 1 integrase (Human immunodeficiency virus 1, UniProt Q7ZJM1). Briefly: Inhibition of HIV 3B integrase strand transfer activity. The gist of the method: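 IN expressed in E. coli BL21(DE3) by IPTG induction. 600 nM IN in HEPES pH 7.5, 10 mM MnCl2, 1 mM DTT, 10% glycerol, BSA, Brij-35 preincubated 10 min at room temperature with inhibitor or DMSO; 50 nM annealed 5'-biotin/3'-cy5 duplex DNA added, 2 h 37 °C. Product captured on streptavidin plate, washed, eluted with formamide, fluorescence read.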
Human immunodeficiency virus type 1 integrase, sequence (Q7ZJM1 whole entry): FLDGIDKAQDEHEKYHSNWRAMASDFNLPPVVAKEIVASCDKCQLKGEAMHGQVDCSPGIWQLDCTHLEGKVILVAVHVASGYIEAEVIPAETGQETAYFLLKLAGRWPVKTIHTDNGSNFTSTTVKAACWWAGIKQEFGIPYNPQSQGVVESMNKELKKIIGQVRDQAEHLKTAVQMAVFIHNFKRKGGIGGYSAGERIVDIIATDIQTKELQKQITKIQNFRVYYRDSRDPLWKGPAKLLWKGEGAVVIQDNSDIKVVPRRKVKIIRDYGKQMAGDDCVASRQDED

The target in series [2] is Human immunodeficiency virus type 1 reverse transcriptase (Human immunodeficiency virus 1) (UniProt Q72547). Nature of the series: Inhibition of HIV 3B reverse transcriptase at 10 uM using [3H]TTP as a tracer by scintillation counting. The gist of the method: (§1)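 Resin-bound poly(A) template in scintillation format incubated with compound and [3H]-TTP tracer; reaction started by adding RT enzyme, run 3 h at 37 °C, quenched with stop buffer; incorporated [3H]-TTP counted 1 min per sample on a beta counter.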

The target is the same in series [3]. Nature of the series: Inhibition of HIV 3B reverse transcriptase at 100 uM using [3H]TTP as a tracer by scintillation counting. The gist of the method:
as §1

Series [4] has as its system Human immunodeficiency virus 1. Briefly: Antiviral activity against HIV1 3B infected in human CEM-SS cells assessed as reduction in virus-induced cytopathic effect at 10 uM after 6 days by MTS assay. The series is classed as functional. (In general: Damage to the host cells serves as the signal in cytopathic effect assays.)
Series [5] has as its target Human immunodeficiency virus type 1 reverse transcriptase (Human immunodeficiency virus 1, UniProt Q72547). Nature of the series: Inhibition of HIV 3B reverse transcriptase using [3H]TTP as a tracer by scintillation counting.
The subject of series [6] is Human immunodeficiency virus 1. Nature of the series: Antiviral activity against HIV1 3B infected in human CEM-SS cells assessed as inhibition of virus-induced cytopathic effect after 6 days by MTS assay. The series is classed as functional, organism-based. As to conditions: Human immunodeficiency virus 1, 3B, 144 h. The gist of the method: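 CEM-SS cells mixed with pre-titered HIV-1 IIIB (virus control wells lose 70–95% viability) in presence of compound, incubated 6 days; cytoprotection read by MTS or XTT dye reduction. Plates held cell, virus, compound toxicity and colorimetric controls; AZT positive control. EC50 = concentration inhibiting virus replication by 50%.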

Series [7] in a line: Cytotoxicity against human CEM-SS cells after 6 days by MTS assay. The series is classed as cell-based. The settings on record: read-out: TC50.
The nature of series [8]: Therapeutic index, ratio of TC50 for human CEM-SS cells to EC50 for HIV1 3B. The series is classed as cell-based. As to conditions: read-out: TI. Summed up: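 TI calculated as TC50/EC50 from the 6-day CEM-SS cytoprotection assay (HIV-1 IIIB; MTS or XTT dye reduction) and matching compound-only toxicity wells.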

Here are results for twelve compounds from ChEMBL document CHEMBL1166013, “Pharmacophore and structure-activity relationships of integrase inhibition within a dual inhibitor scaffold of HIV reverse transcriptase and integrase” (Bioorg Med Chem, 2010).

Calls of active or inactive are those of the source. The rule behind the calls is not given here. Where only a bound is given, the exact number is not on record here.

`CCc1c(Cc2ccccc2)nc(SCc2ccc(Cc3cccc(C(=O)/C=C(\O)C(=O)O)c3)cc2)[nH]c1=O` gave a half-inhibitory concentration (IC50) in series [1] above 100 µM. The inhibition in series [2] and in series [3] was 0% each time. Besides, the outcome in series [4] was inactive.
For `CCc1c(Cc2cc(C)cc(C)c2)n(COCc2ccc(Cc3cccc(C(=O)/C=C(\O)C(=O)O)c3)cc2)c(=O)[nH]c1=O`, the IC50 in series [5] was 0.028 µM; in series [1], 14 µM. Moreover, the EC50 in series [6] stood at 0.014 µM. Also, the CC50 at 144 h in series [7] is above 100 µM. Besides, the selectivity ratio in series [8] was above 710.
The compound `CC(C)c1c(Cc2ccccc2)[nH]c(=O)n(CCCCCCc2ccc(C(=O)/C=C(\O)C(=O)O)cc2)c1=O` showed a half-inhibitory concentration (IC50) in series [1] above 100 µM. Further, the inhibition in series [2] and in series [3] was 0% in each case. Moreover, the Activity in series [4] was found to be 9%.
Turning to `Cc1cc(C)cc(Cc2c(C(C)C)c(=O)[nH]c(=O)n2COCc2ccc(Cc3cccc(C(=O)/C=C(\O)C(=O)O)c3)cc2)c1`, the IC50 in series [5] was 0.1 µM; in series [1], 22 µM. Further, the half-maximal effective concentration (EC50) in series [6] is 0.17 µM. In addition, in series [7], the CC50 at 144 h was determined as 96 µM. In addition, the selectivity ratio in series [8] came out at 560.
For `CC(C)c1c(Cc2ccccc2)n(COCc2ccc(Cc3cccc(C(=O)/C=C(\O)C(=O)O)c3)cc2)c(=O)[nH]c1=O`, in that order: 0.16 µM, 11 µM, 0.46 µM, above 100 µM and above 220.
In turn, `CCc1c(Cc2ccccc2)nc(SCc2ccc(C(=O)/C=C(\O)C(=O)O)cc2)[nH]c1=O` showed an IC50 in series [1] above 100 µM. In addition, the inhibition in series [2] and in series [3] was 0% each time. In series [4], the outcome was inactive.
As to `CC(C)c1c(Cc2ccccc2)n(COCCc2ccc(C(=O)/C=C(\O)C(=O)O)cc2)c(=O)[nH]c1=O`, half-maximal inhibition in series [1] (IC50) was put at 7.4 µM. Also, the inhibition in series [2] and in series [3] was 100% each time. Besides, in series [4], the Activity stood at 100%.
Compound `CC(C)c1c(Cc2ccccc2)[nH]c(=O)n(CCc2ccc(C(=O)/C=C(\O)C(=O)O)cc2)c1=O` came in with an IC50 in series [1] of 8 µM. The inhibition in series [2] and in series [3] was 0% each time. Further, in series [4], the Activity is recorded as 28%.
In turn, `CC(C)c1c(Cc2ccccc2)n(COCCCc2ccc(C(=O)/C=C(\O)C(=O)O)cc2)c(=O)[nH]c1=O` had an IC50 in series [1] of 8.2 µM. For the same compound, the inhibition in series [2] and in series [3] was 100% in each case. The Activity in series [4] was found to be 91%.
With `CC(C)c1c(Cc2ccccc2)[nH]c(=O)n(CCCc2ccc(C(=O)/C=C(\O)C(=O)O)cc2)c1=O`, in series [1], the concentration for half-maximal inhibition (IC50) worked out at 12 µM. The inhibition in series [2] and in series [3] was 0% in each case. Further, the Activity in series [4] stood at 0.6%.
Regarding `CCc1c(Cc2ccccc2)n(COCc2ccc(Cc3cccc(C(=O)/C=C(\O)C(=O)O)c3)cc2)c(=O)[nH]c1=O`, the values for the 50% inhibitory concentration (IC50) in series [5] and in series [1] were 0.71 µM and 16 µM, respectively. Also, the half-maximal effective concentration (EC50) in series [6] turned out to be 0.56 µM. The CC50 at 144 h in series [7] was 32 µM. In addition, in series [8], the selectivity ratio was 56.
On to `CC(C)c1c(Cc2ccccc2)[nH]c(=O)n(CCCCc2ccc(C(=O)/C=C(\O)C(=O)O)cc2)c1=O`, for which, in series [1], the half-maximal inhibitory concentration (IC50) worked out at 37 µM. The inhibition in series [2] and in series [3] was 0% in each case. Also, the Activity in series [4] amounted to 0%.

By IC50 is commonly meant the concentration that gives 50% inhibition. Broadly, the inhibition is the share of the control response that was lost under treatment. In general, EC50 refers to the midpoint of the concentration-response curve.
